Experimental data as given in ChEMBL document CHEMBL2331132, “Synthesis, evaluation and absolute configuration assignment of novel dihydropyrimidin-2-ones as picomolar sodium iodide symporter inhibitors” (Eur J Med Chem, 2013).

The compounds below were run on FRTL-5 (assay: Cytotoxicity against rat FRTL5 cells at 1 uM after 24 hrs by MTT assay). Settings: frtl-5, 24 h.
Assay type: cell-based
Procedure, shortened: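 Rat FRTL5 thyroid cells at about 50% confluence, given a single compound concentration for 24 h. MTT added (1.2 mg/mL), then 3 h at 37 °C and absorbance read at 570 nm to score viability. Ouabain run as assay control at eight concentrations.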

Structure (SMILES)	Activity
CC1=C(C(=O)OCc2ccc3c(c2)OCO3)C(c2ccco2)NC(=O)N1C (configuration not stated)	Non-toxic
COc1ccc(COC(=O)C2=C(C)N(C)C(=O)N(C)C2c2ccco2)cc1OC (configuration not stated)	Non-toxic
COc1ccc(COC(=O)C2=C(C)N(C)C(=O)N(C)C2c2ccco2)cc1 (configuration not stated)	Non-toxic
COc1ccc(COC(=O)C2=C(C)NC(=O)NC2c2ccco2)cc1OC (configuration not stated)	Non-toxic
COc1cccc(COC(=O)C2=C(C)N(C)C(=O)N(C)C2c2ccco2)c1 (configuration not stated)	Non-toxic
COc1ccc(COC(=O)C2=C(C)N(C)C(=O)NC2c2ccco2)cc1 (configuration not stated)	Non-toxic
COc1ccc(COC(=O)C2=C(C)N(C)C(=O)NC2c2ccco2)cc1OC (configuration not stated)	Non-toxic
COc1ccc(COC(=O)C2=C(C)NC(=O)NC2c2ccco2)cc1 (configuration not stated)	Non-toxic
CC1=C(C(=O)OCc2ccc3c(c2)OCO3)C(c2ccco2)NC(=O)N1 (configuration not stated)	Non-toxic
COc1cccc(COC(=O)C2=C(C)NC(=O)NC2c2ccco2)c1 (configuration not stated)	Non-toxic
COc1cccc(COC(=O)C2=C(C)N(C)C(=O)NC2c2ccco2)c1 (configuration not stated)	Non-toxic
CC1=C(C(=O)OCc2ccc3c(c2)OCO3)C(c2ccco2)N(C)C(=O)N1C (configuration not stated)	Non-toxic

These compounds were tested against T1, Sodium/iodide cotransporter (Rattus norvegicus, UniProt Q63008) (assay: inhibition of sodium iodide symporter in rat FRTL5 cells after 1 hr by arsenic/cerium titration assay). Settings: not given.
T1 sequence (Q63008 whole entry): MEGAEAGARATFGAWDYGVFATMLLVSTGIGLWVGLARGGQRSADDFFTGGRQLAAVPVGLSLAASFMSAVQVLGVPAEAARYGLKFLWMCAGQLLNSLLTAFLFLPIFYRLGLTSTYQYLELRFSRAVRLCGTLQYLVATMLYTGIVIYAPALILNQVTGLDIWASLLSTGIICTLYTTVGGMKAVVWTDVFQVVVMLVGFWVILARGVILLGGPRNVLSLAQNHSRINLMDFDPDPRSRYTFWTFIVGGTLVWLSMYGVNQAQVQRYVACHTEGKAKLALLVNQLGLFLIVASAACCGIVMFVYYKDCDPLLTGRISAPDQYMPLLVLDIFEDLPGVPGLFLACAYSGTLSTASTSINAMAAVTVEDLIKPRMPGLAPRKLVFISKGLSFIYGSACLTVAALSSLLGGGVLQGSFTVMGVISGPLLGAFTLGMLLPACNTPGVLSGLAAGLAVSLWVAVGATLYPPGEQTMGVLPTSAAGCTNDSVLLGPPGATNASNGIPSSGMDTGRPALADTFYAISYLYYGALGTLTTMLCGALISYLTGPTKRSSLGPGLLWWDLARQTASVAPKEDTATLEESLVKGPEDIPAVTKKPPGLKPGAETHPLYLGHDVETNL
Assay type: cell-based, FRTL-5
Procedure, shortened: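 Iodide entrapment measured in FRTL5 cells after 1 h incubation at 20 ± 1 °C. Supernatant removed, then cellular iodide read at once by a modified non-radioactive As/Ce Sandell–Kolthoff reaction against iodide standards. DMSO stocks 20 mM; NaClO₄ and a reference inhibitor on every plate as controls. Racemates tested. IC₅₀ from a four-parameter Hill fit, averaged over ≥2 independent experiments.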

Structure (SMILES)	IC50
COc1ccc(COC(=O)C2=C(C)N(C)C(=O)N(C)C2c2ccco2)cc1OC (configuration not stated)	65 nM
COc1ccc(COC(=O)C2=C(C)NC(=O)N[C@@H]2c2ccccc2)cc1	70 nM
COc1ccc(COC(=O)C2=C(C)NC(=O)N[C@@H]2c2ccco2)cc1	630 nM
COc1ccc(COC(=O)C2=C(C)NC(=O)N[C@H]2c2ccccc2)cc1	1500 nM
COc1ccc(COC(=O)C2=C(C)NC(=O)NC2c2ccco2)cc1OC (configuration not stated)	400 nM
COc1ccc(COC(=O)C2=C(C)NC(=O)NC2c2ccccc2)cc1 (configuration not stated)	89 nM
COc1ccc(COC(=O)C2=C(C)N(C)C(=O)NC2c2ccco2)cc1OC (configuration not stated)	1000 nM
COc1ccc(COC(=O)C2=C(C)NC(=O)N[C@H]2c2ccco2)cc1	14000 nM
CC1=C(C(=O)OCc2ccc3c(c2)OCO3)[C@H](c2ccco2)N(C)C(=O)N1C	630 nM
CC1=C(C(=O)OCc2ccc3c(c2)OCO3)[C@@H](c2ccco2)N(C)C(=O)N1C	0.7 nM
